Reference: ChEMBL document CHEMBL3621107, “Ring fusion strategy for synthesis and lead optimization of sulfur-substituted anthra[1,2-c][1,2,5]thiadiazole-6,11-dione derivatives as promising scaffold of antitumor agents” (Eur J Med Chem, 2015)

How the values were obtained:
NCI/ADR-RES = assay: Cytotoxicity against human NCI/ADR-RES cells assessed as cell growth at 10 uM after 48 hrs by SRB assay relative to control; type: functional; details: read-out: Activity
Procedure, shortened: (§1)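 First-stage NCI DTP one-dose screen against the 60 human tumour cell line panel. Compounds were tested at a single 10 μM level, and results are given as growth percentage.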

SF-539 = assay: Cytotoxicity against human SF539 cells assessed as cell growth at 10 uM after 48 hrs by SRB assay relative to control; type: functional; details: SF-539, 48 h, read-out: Activity; procedure, shortened: as §1
HL-60(TB) = assay: Cytotoxicity against human HL-60(TB) cells assessed as cell growth at 10 uM after 48 hrs by SRB assay relative to control; type: functional; details: HL-60, 48 h, read-out: Activity
Procedure, shortened: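 NCI Developmental Therapeutics Program 60-cell-line screen, first stage: a single dose of 10 μM against the panel, reported as percentage growth.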

SNB-19 = assay: Cytotoxicity against human SNB19 cells assessed as cell growth at 10 uM after 48 hrs by SRB assay relative to control; type: functional; details: SNB-19, 48 h, read-out: Activity
Procedure, shortened: (§2)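 NCI-60 one-dose screen run by NCI DTP: each cell line exposed to a single 10 µM dose, and percentage growth recorded against untreated growth.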

SNB-75 = assay: Cytotoxicity against human SNB75 cells assessed as cell growth at 10 uM after 48 hrs by SRB assay relative to control; type: functional; details: SNB-75, 48 h, read-out: Activity; procedure, shortened: as §2
MDA-MB-435 = assay: Cytotoxicity against human MDA-MB-435 cells assessed as cell growth at 10 uM after 48 hrs by SRB assay relative to control; type: functional; details: MDA-MB-435, 48 h, read-out: Activity; procedure, shortened: as §1
OVCAR-3 = assay: Cytotoxicity against human OVCAR3 cells assessed as cell growth at 10 uM after 48 hrs by SRB assay relative to control; type: functional; details: OVCAR-3, 48 h, read-out: Activity; procedure, shortened: as §1
A549 = assay: Cytotoxicity against human A549 cells assessed as cell growth at 10 uM after 48 hrs by SRB assay relative to control; type: functional; details: A549, 48 h, read-out: Activity
Procedure, shortened: (§3)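 First-stage NCI-60 screen by the NCI Developmental Therapeutics Program. Each compound was tested once at a single concentration of 10 μM against the 60-cell-line panel. Growth percentage was reported for each cell line.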

COLO 205 = assay: Cytotoxicity against human COLO205 cells assessed as cell growth at 10 uM after 48 hrs by SRB assay relative to control; type: functional; details: COLO 205, 48 h, read-out: Activity; procedure, shortened: as §3
RPMI-8226 = assay: Cytotoxicity against human RPMI8226 cells assessed as cell growth at 10 uM after 48 hrs by SRB assay relative to control; type: functional; details: RPMI-8226, 48 h, read-out: Activity; procedure, shortened: as §1
MDA-MB-468 = assay: Cytotoxicity against human MDA-MB-468 cells assessed as cell growth at 10 uM after 48 hrs by SRB assay relative to control; type: functional; details: MDA-MB-468, 48 h, read-out: Activity; procedure, shortened: as §1
HCT-116 = assay: Cytotoxicity against human HCT116 cells assessed as cell growth at 10 uM after 48 hrs by SRB assay relative to control; type: functional; details: HCT-116, 48 h, read-out: Activity; procedure, shortened: as §3
SF-295 = assay: Cytotoxicity against human SF295 cells assessed as cell growth at 10 uM after 48 hrs by SRB assay relative to control; type: functional; details: SF-295, 48 h, read-out: Activity; procedure, shortened: as §1
OVCAR-8 = assay: Cytotoxicity against human OVCAR8 cells assessed as cell growth at 10 uM after 48 hrs by SRB assay relative to control; type: functional; details: OVCAR-8, 48 h, read-out: Activity; procedure, shortened: as §1
MCF7 = assay: Cytotoxicity against human MCF7 cells assessed as cell growth at 10 uM after 48 hrs by SRB assay relative to control; type: functional; details: MCF7, 48 h, read-out: Activity; procedure, shortened: as §3
HOP-62 = assay: Cytotoxicity against human HOP62 cells assessed as cell growth at 10 uM after 48 hrs by SRB assay relative to control; type: functional; details: HOP-62, 48 h, read-out: Activity; procedure, shortened: as §3
CAKI-1 = assay: Cytotoxicity against human Caki1 cells assessed as cell growth at 10 uM after 48 hrs by SRB assay relative to control; type: functional; details: CAKI-1, 48 h, read-out: Activity; procedure, shortened: as §3
SF-268 = assay: Cytotoxicity against human SF268 cells assessed as cell growth at 10 uM after 48 hrs by SRB assay relative to control; type: functional; details: SF-268, 48 h, read-out: Activity; procedure, shortened: as §1
MOLT-4 = assay: Cytotoxicity against human MOLT4 cells assessed as cell growth at 10 uM after 48 hrs by SRB assay relative to control; type: functional; details: MOLT-4, 48 h, read-out: Activity; procedure, shortened: as §1
SR = assay: Cytotoxicity against human SR cells assessed as cell growth at 10 uM after 48 hrs by SRB assay relative to control; type: functional; details: read-out: Activity; procedure, shortened: as §2
PC-3 = assay: Cytotoxicity against human PC3 cells after 48 hrs by SRB assay; type: functional, cell-based; details: PC-3, 48 h
Procedure, shortened: (§4)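 Second-stage NCI-60 panel run by the NCI Developmental Therapeutics Program, covering nine tumour subpanels. Five concentrations were tested: 0.01, 0.1, 1, 10 and 100 μM. Percentage growth at each level was plotted against log10 drug concentration. GI50, TGI and LC50 were read from these dose-response curves. Subpanel MID values were divided into the full-panel MID to give selectivity ratios.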

NCI-H522 = assay: Cytotoxicity against human NCI-H522 cells assessed as cell growth at 10 uM after 48 hrs by SRB assay relative to control; type: functional; details: NCI-H522, 48 h, read-out: Activity; procedure, shortened: as §1
K562 = assay: Cytotoxicity against human K562 cells assessed as cell growth at 10 uM after 48 hrs by SRB assay relative to control; type: functional; details: K562, 48 h, read-out: Activity; procedure, shortened: as §3
SN12C = assay: Cytotoxicity against human SN12C cells assessed as cell growth at 10 uM after 48 hrs by SRB assay relative to control; type: functional; details: read-out: Activity; procedure, shortened: as §1
UACC-257 = assay: Cytotoxicity against human UACC257 cells assessed as cell growth at 10 uM after 48 hrs by SRB assay relative to control; type: functional; details: UACC-257, 48 h, read-out: Activity; procedure, shortened: as §2
UO-31 = assay: Cytotoxicity against human UO31 cells assessed as cell growth at 10 uM after 48 hrs by SRB assay relative to control; type: functional; details: UO-31, 48 h, read-out: Activity; procedure, shortened: as §2
OVCAR-4 = assay: Cytotoxicity against human OVCAR4 cells after 48 hrs by SRB assay; type: functional; details: OVCAR-4, 48 h; procedure, shortened: as §4
SK-MEL-2 = assay: Cytotoxicity against human SK-MEL-2 cells after 48 hrs by SRB assay; type: functional; details: SK-MEL-2, 48 h; procedure, shortened: as §4

SMILES	growth at 10 µM (NCI/ADR-RES)	growth at 10 µM (SF-539)	growth at 10 µM (HL-60(TB))	growth at 10 µM (SNB-19)	growth at 10 µM (SNB-75)	growth at 10 µM (MDA-MB-435)	growth at 10 µM (OVCAR-3)	growth at 10 µM (A549)	growth at 10 µM (COLO 205)	growth at 10 µM (RPMI-8226)	growth at 10 µM (MDA-MB-468)	growth at 10 µM (HCT-116)	growth at 10 µM (OVCAR-8)	growth at 10 µM (MCF7)	growth at 10 µM (HOP-62)	IC50 (PC-3)	growth at 10 µM (NCI-H522)	growth at 10 µM (SN12C)	growth at 10 µM (UACC-257)	growth at 10 µM (UO-31)	other results
Cc1ccccc1Sc1cc2c(c3nsnc13)C(=O)c1ccccc1C2=O	59.5%	78%	79.5%	104%	76.3%	80.6%	5.3%	105%	99.2%	48.6%	53.7%	92.2%	76.3%	66.1%	59.5%	> 15 µM	74.8%	86%	87.3%	62.1%	growth at 10 µM (SF-295): 105%; growth at 10 µM (CAKI-1): 81.5%; growth at 10 µM (SF-268): 74.7%; growth at 10 µM (MOLT-4): 67.3%; growth at 10 µM (SR): 23%; growth at 10 µM (K562): 32.3%
Cc1ccc(Sc2cc3c(c4nsnc24)C(=O)c2ccccc2C3=O)c(C)c1	97.8%	100%	99.9%	102%	76%	106%	105%	110%	107%	85.1%	100%	94.5%	105%	79.8%	79.3%	> 15 µM	96.8%	98.7%	122%	65.7%	growth at 10 µM (SF-268): 90.6%; growth at 10 µM (MOLT-4): 91%; growth at 10 µM (SR): 70.3%; growth at 10 µM (K562): 68%
Cc1cc(C)cc(Sc2cc3c(c4nsnc24)C(=O)c2ccccc2C3=O)c1	97.5%	94.9%	73.7%	107%	80.6%	105%	118%	107%	106%	89.1%	116%	92.3%	92.2%	75.8%	91%	> 15 µM	106%	105%	116%	69.1%	growth at 10 µM (SF-295): 91.1%; growth at 10 µM (CAKI-1): 91%; growth at 10 µM (SF-268): 108%; growth at 10 µM (MOLT-4): 71.4%; growth at 10 µM (SR): 78.4%; growth at 10 µM (K562): 75.6%
O=C1c2ccccc2C(=O)c2c1cc(Sc1cccc(Cl)c1)c1nsnc21	-15.1%	-52.7%	–	56.9%	26.1%	-82.3%	–	107%	106%	–	-79.2%	-67.8%	-22.9%	-69.4%	42.1%	5.64 µM	7.18%	-66.2%	-84.6%	-74.8%	GI50 (OVCAR-4): 0.31 µM; LC50 (OVCAR-4): 6.71 µM; TGI (OVCAR-4): 0.94 µM; GI50 (SK-MEL-2): 2.34 µM; LC50 (SK-MEL-2): 9.87 µM; TGI (SK-MEL-2): 4.81 µM; growth at 10 µM (CAKI-1): -3.69%
O=C1c2ccccc2C(=O)c2c1cc(Sc1cc(Cl)ccc1Cl)c1nsnc21	83.1%	88.7%	72.7%	84.4%	47%	106%	99.4%	103%	110%	77.2%	90.7%	81.9%	85.1%	85.2%	63.2%	> 15 µM	91.3%	96.7%	119%	91.5%	growth at 10 µM (SF-295): 78.9%; growth at 10 µM (CAKI-1): 108%; growth at 10 µM (SF-268): 83%; growth at 10 µM (MOLT-4): 1.27%; growth at 10 µM (SR): 41.1%; growth at 10 µM (K562): 47.8%
COc1ccc(Sc2cc3c(c4nsnc24)C(=O)c2ccccc2C3=O)cc1	97.6%	93.5%	103%	114%	79%	119%	110%	103%	112%	101%	113%	94.6%	99.5%	93.8%	95.2%	> 15 µM	95.7%	107%	118%	68.3%	growth at 10 µM (CAKI-1): 108%; growth at 10 µM (SF-268): 94.8%; growth at 10 µM (MOLT-4): 82.9%; growth at 10 µM (SR): 102%; growth at 10 µM (K562): 92%
CCOc1cccc(Sc2cc3c(c4nsnc24)C(=O)c2ccccc2C3=O)c1	102%	93.7%	–	103%	77.2%	106%	–	111%	106%	–	108%	101%	112%	78.8%	91.9%	> 15 µM	98.2%	105%	126%	76.7%	growth at 10 µM (CAKI-1): 84.2%
COc1cccc(Sc2cc3c(c4nsnc24)C(=O)c2ccccc2C3=O)c1	92.7%	107%	84.5%	106%	81.8%	72.5%	85.8%	110%	110%	52%	93.5%	85.7%	97.3%	72.8%	61.8%	> 15 µM	82.4%	95.9%	104%	75.5%	growth at 10 µM (SF-268): 89.8%; growth at 10 µM (MOLT-4): 35.8%; growth at 10 µM (SR): 36.1%; growth at 10 µM (K562): 38.5%
